Assay results as given in ChEMBL document CHEMBL1147533, “Highly diastereoselective inverse electron demand (IED) Diels-Alder reaction mediated by chiral salen-AlCl complex: the first, target-oriented synthesis of pyranoquinolines as potential antibacterial agents” (Bioorg Med Chem Lett, 2004).

Key:
Format in all cases: functional, organism-based
[1] = tested on: Vibrio parahaemolyticus; assay: In vitro antibacterial activity of (50:50%) of compounds against Vibrio parahaemolyticus at a concentration of 2 mg/mL; - indicates No activity
How it was run: (§1)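 Five microlitres of compound stock (about 0.2 mg) combined with bacterial suspension in Tris-buffered saline (0.8 OD at 580 nm). Mixture incubated 14 h at 14 °C, then plated on TCBS agar (thiosulphate–citrate–bile salt–sucrose) to read bactericidal activity.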

[2] = tested on: Escherichia coli; assay: In vitro antibacterial activity of (50:50%) of compounds against Escherichia coli at a concentration of 2 mg/mL; - indicates No activity; how it was run: as §1
[3] = tested on: Vibrio vulnificus; assay: n vitro antibacterial activity of (25:50%) of compounds against Vibrio vulnificus at a concentration of 2 mg/mL; + indicates No activity; how it was run: as §1
[4] = tested on: Vibrio anguillarum; assay: n vitro antibacterial activity of (25:50%) of compounds against Vibrio anguillarum at a concentration of 2 mg/mL; + indicates No activity; how it was run: as §1
[5] = tested on: Pseudomonas sp.; assay: In vitro antibacterial activity of (50:50%) of compounds against Pseudomonas species at a concentration of 2 mg/mL; - indicates No activity; how it was run: as §1
[6] = tested on: Vibrio anguillarum; assay: In vitro antibacterial activity of (50:50%) of compounds against Vibrio anguillarum at a concentration of 2 mg/mL; - indicates No activity; how it was run: as §1
[7] = tested on: Vibrio alginolyticus; assay: In vitro antibacterial activity of (50:50%) of compounds against Vibrio alginolyticus at a concentration of 2 mg/mL; - indicates No activity; how it was run: as §1
[8] = tested on: Vibrio fluvialis; assay: n vitro antibacterial activity of (25:50%) of compounds against Vibrio fluvialis at a concentration of 2 mg/mL; + indicates No activity; how it was run: as §1
[9] = tested on: Pseudomonas sp.; assay: n vitro antibacterial activity of (25:50%) of compounds against Pseudomonas species at a concentration of 2 mg/mL; + indicates No activity; how it was run: as §1
[10] = tested on: Escherichia coli; assay: n vitro antibacterial activity of (25:50%) of compounds against Escherichia coli at a concentration of 2 mg/mL; + indicates No activity; how it was run: as §1
[11] = tested on: Vibrio fluvialis; assay: In vitro antibacterial activity of (50:50%) of compounds against Vibrio fluvialis at a concentration of 2 mg/mL; - indicates No activity; how it was run: as §1
[12] = tested on: Vibrio vulnificus; assay: In vitro antibacterial activity of (50:50%) of compounds against Vibrio vulnificus at a concentration of 2 mg/mL; - indicates No activity; how it was run: as §1
[13] = tested on: Vibrio parahaemolyticus; assay: n vitro antibacterial activity of (25:50%) of compounds against Vibrio parahaemolyticus at a concentration of 2 mg/mL; + indicates No activity; how it was run: as §1
[14] = tested on: Vibrio mimicus; assay: In vitro antibacterial activity of (50:50%) of compounds against Vibrio mimicus at a concentration of 2 mg/mL; - indicates No activity; how it was run: as §1
[15] = tested on: Vibrio alginolyticus; assay: n vitro antibacterial activity of (25:50%) of compounds against Vibrio alginolyticus at a concentration of 2 mg/mL; + indicates No activity; how it was run: as §1
[16] = tested on: Vibrio mimicus; assay: n vitro antibacterial activity of (25:50%) of compounds against Vibrio mimicus at a concentration of 2 mg/mL; + indicates No activity; how it was run: as §1
[17] = tested on: Escherichia coli; assay: In vitro antibacterial activity against Escherichia coli in test 1; ++ indicates mild activity; how it was run: as §1
[18] = tested on: Vibrio fluvialis; assay: In vitro antibacterial activity against Vibrio fluvialis in test 2; - indicates No activity; how it was run: as §1
[19] = tested on: Vibrio fluvialis; assay: In vitro antibacterial activity against Vibrio fluvialis in test 1; - indicates No activity; how it was run: as §1
[20] = tested on: Escherichia coli; assay: In vitro antibacterial activity against Escherichia coli in test 2; ++ indicates mild activity; how it was run: as §1
[21] = tested on: Vibrio fluvialis; assay: In vitro antibacterial activity against Vibrio fluvialis at a concentration of 2 mg/mL; - indicates No activity; how it was run: as §1
[22] = tested on: Vibrio vulnificus; assay: In vitro antibacterial activity against Vibrio vulnificus at a concentration of 2 mg/mL; - indicates No activity; how it was run: as §1
[23] = tested on: Vibrio mimicus; assay: In vitro antibacterial activity against Vibrio mimicus at a concentration of 2 mg/mL; - indicates No activity; how it was run: as §1
[24] = tested on: Pseudomonas sp.; assay: In vitro antibacterial activity against Pseudomonas species at a concentration of 2 mg/mL; - indicates No activity; how it was run: as §1
[25] = tested on: Vibrio anguillarum; assay: In vitro antibacterial activity against Vibrio anguillarum at a concentration of 2 mg/mL; - indicates No activity; how it was run: as §1
[26] = tested on: Vibrio parahaemolyticus; assay: In vitro antibacterial activity against Vibrio parahaemolyticus at a concentration of 2 mg/mL; - indicates No activity; how it was run: as §1
[27] = tested on: Vibrio alginolyticus; assay: In vitro antibacterial activity against Vibrio alginolyticus at a concentration of 2 mg/mL; - indicates No activity; how it was run: as §1
[28] = tested on: Escherichia coli; assay: In vitro antibacterial activity against Escherichia coli at a concentration of 2 mg/mL; - indicates No activity; how it was run: as §1

Structure (SMILES): c1ccc([C@@H]2Nc3ccccc3[C@@H]3OCCC[C@H]23)cc1.c1ccc([C@H]2Nc3ccccc3[C@@H]3OCCC[C@H]23)cc1
- Activity [1]: Not toxic
- Activity [2]: Not toxic
- Activity [3]: No activity
- Activity [4]: No activity
- Activity [5]: Not toxic
- Activity [6]: Not toxic
- Activity [7]: Not toxic
- Activity [8]: No activity
- Activity [9]: No activity
- Activity [10]: No activity
- Activity [11]: Not toxic
- Activity [12]: Not toxic
- Activity [13]: No activity
- Activity [14]: Not toxic
- Activity [15]: No activity
- Activity [16]: No activity

Structure (SMILES): c1ccc([C@H]2Nc3ccccc3[C@@H]3OCCC[C@H]23)cc1
- Activity [17]: mild activity
- Activity [18]: Not toxic
- Activity [19]: Not toxic
- Activity [20]: mild activity

Structure (SMILES): c1ccc([C@@H]2Nc3ccccc3[C@@H]3OCCC[C@H]23)cc1
- Activity [21]: Not toxic
- Activity [22]: Not toxic
- Activity [23]: Not toxic
- Activity [24]: Not toxic
- Activity [25]: Not toxic
- Activity [26]: Not toxic
- Activity [27]: Not toxic
- Activity [28]: Not toxic
